Laboratory results taken from ChEMBL document CHEMBL4359830, “Discovery and structure-activity relationship of novel diphenylthiazole derivatives as BTK inhibitor with potent activity against B cell lymphoma cell lines” (Eur J Med Chem, 2019).
The source made the active and inactive calls. The rule behind the calls is not given here.

How the values were obtained:
Raji [1] = assay: Antiproliferative activity against human Raji cells measured after 72 hrs by CCK-8 assay; assay type: functional, cell-based
In short: (§1)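 Ramos or Raji cells in RPMI-1640 with 10% FBS and 1% penicillin-streptomycin at 37 °C, 5% CO2. Seeded at 2000–3000 cells/well one day before compound addition. Exposure 72 h, then CCK-8 with absorbance at 450 nm. […] Single-point inhibition at 40 µM reported as mean ± standard deviation.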

Ramos [2] = assay: Induction of apoptosis in human Ramos cells assessed as late apoptotic cells at 3 uM measured after 15 mins by Annexin-V-APC staining-based flow cytometric analysis (reference value: 1.85 %); assay type: functional
Raji [3] = assay: Induction of apoptosis in human Raji cells assessed as necrotic cells at 5 uM measured after 15 mins by Annexin-V-APC staining-based flow cytometric analysis (reference value: 1.87 %); assay type: functional
Raji [4] = assay: Induction of apoptosis in human Raji cells assessed as late apoptotic cells at 3 uM measured after 15 mins by Annexin-V-APC staining-based flow cytometric analysis (reference value: 0.57 %); assay type: functional
Ramos [5] = assay: Cell cycle arrest in human Ramos cells assessed as accumulation at S phase at 5 uM measured after 48 hrs by propidium iodide/RNase staining based flow cytometric analysis (reference value: 56.35 %); assay type: functional
Ramos [6] = assay: Induction of apoptosis in human Ramos cells assessed as early apoptotic cells at 3 uM measured after 15 mins by Annexin-V-APC staining-based flow cytometric analysis (reference value: 0.14 %); assay type: functional
Raji [7] = assay: Induction of apoptosis in human Raji cells assessed as necrotic cells at 3 uM measured after 15 mins by Annexin-V-APC staining-based flow cytometric analysis (reference value: 1.87 %); assay type: functional
Ramos [8] = assay: Induction of apoptosis in human Ramos cells assessed as necrotic cells at 3 uM measured after 15 mins by Annexin-V-APC staining-based flow cytometric analysis (reference value: 1.50 %); assay type: functional
[9] = biological target: T1, Tyrosine-protein kinase BTK (Homo sapiens, UniProt Q06187); assay: Inhibition of BTK in anti-IgM-stimulated human Raji cells assessed as decrease in auto-phosphorylation at Y223 residue after 48 hrs by Western blot analysis; assay type: cell-based
In short: (§2)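 Cells were stimulated with anti-IgM and exposed to serial dilutions for 48 h. Lysis was in 2× Laemmli buffer with 2.5% β-mercaptoethanol at 4 °C for 15 min, then boiling for 5 min. Proteins were separated on 10% SDS-PAGE and moved to nitrocellulose. Blots were probed overnight (12–18 h, 4 °C) with phospho-BTK Tyr223, phospho-PLCγ2 Tyr1217 and β-actin antibodies (1:1000), then anti-rabbit HRP, with chemiluminescent detection.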

Ramos [10] = assay: Induction of apoptosis in human Ramos cells assessed as early apoptotic cells at 1 uM measured after 15 mins by Annexin-V-APC staining-based flow cytometric analysis (reference value: 0.14 %); assay type: functional
Raji [11] = assay: Induction of apoptosis in human Raji cells assessed as late apoptotic cells at 1 uM measured after 15 mins by Annexin-V-APC staining-based flow cytometric analysis (reference value: 0.57 %); assay type: functional
Ramos [12] = assay: Induction of apoptosis in human Ramos cells assessed as early apoptotic cells at 5 uM measured after 15 mins by Annexin-V-APC staining-based flow cytometric analysis (reference value: 0.14 %); assay type: functional
Raji [13] = assay: Induction of apoptosis in human Raji cells assessed as early apoptotic cells at 3 uM measured after 15 mins by Annexin-V-APC staining-based flow cytometric analysis (reference value: 0.021 %); assay type: functional
[14] = biological target: T1, Tyrosine-protein kinase BTK; assay: Inhibition of BTK in anti-IgM-stimulated human Raji cells assessed as decrease in auto-phosphorylation at Y223 residue at 5 uM after 48 hrs by Western blot analysis; assay type: cell-based; in short: as §2
Raji [15] = assay: Cell cycle arrest in human Raji cells assessed as accumulation at G0/G1 phase at 5 uM measured after 48 hrs by propidium iodide/RNase staining based flow cytometric analysis (reference value: 48.68 %); assay type: functional
Ramos [16] = assay: Induction of apoptosis in human Ramos cells assessed as late apoptotic cells at 1 uM measured after 15 mins by Annexin-V-APC staining-based flow cytometric analysis (reference value: 1.85 %); assay type: functional
Ramos [17] = assay: Cell cycle arrest in human Ramos cells assessed as accumulation at S phase at 1 uM measured after 48 hrs by propidium iodide/RNase staining based flow cytometric analysis (reference value: 56.35 %); assay type: functional
Raji [18] = assay: Antiproliferative activity against human Raji cells at 40 uM measured after 72 hrs by CCK-8 assay relative to control; assay type: functional; details: Homo sapiens, Raji, 72 h; in short: as §1
[19] = biological target: T1, Tyrosine-protein kinase BTK; assay: Inhibition of human recombinant full length N-terminal His tagged BTK expressed in baculovirus infected Sf9 cells using poly (Glu,Tyr) 4:1 as substrate measured after 60 mins in presence of ATP by ADP-Glo kinase assay
Raji [20] = assay: Cell cycle arrest in human Raji cells assessed as accumulation at S phase at 1 uM measured after 48 hrs by propidium iodide/RNase staining based flow cytometric analysis (reference value: 33.18 %); assay type: functional
Raji [21] = assay: Induction of apoptosis in human Raji cells assessed as viable cells at 1 uM measured after 15 mins by Annexin-V-APC staining-based flow cytometric analysis (reference value: 97.5 %); assay type: functional; details: 0.25 h, read-out: Activity
Raji [22] = assay: Induction of apoptosis in human Raji cells assessed as early apoptotic cells at 0.1 uM measured after 15 mins by Annexin-V-APC staining-based flow cytometric analysis (reference value: 0.021 %); assay type: functional
Ramos [23] = assay: Induction of apoptosis in human Ramos cells assessed as viable cells at 3 uM measured after 15 mins by Annexin-V-APC staining-based flow cytometric analysis (reference value: 96.5 %); assay type: functional; details: 0.25 h, read-out: Activity
Ramos [24] = assay: Cell cycle arrest in human Ramos cells assessed as accumulation at S phase at 0.1 uM measured after 48 hrs by propidium iodide/RNase staining based flow cytometric analysis (reference value: 56.35 %); assay type: functional
Ramos [25] = assay: Antiproliferative activity against human Ramos cells measured after 72 hrs by CCK-8 assay; assay type: functional, cell-based; in short: as §1
Raji [26] = assay: Cell cycle arrest in human Raji cells assessed as accumulation at G0/G1 phase at 1 uM measured after 48 hrs by propidium iodide/RNase staining based flow cytometric analysis (reference value: 48.68 %); assay type: functional
Ramos [27] = assay: Cell cycle arrest in human Ramos cells assessed as accumulation at G0/G1 phase at 5 uM measured after 48 hrs by propidium iodide/RNase staining based flow cytometric analysis (reference value: 37.66 %); assay type: functional
Ramos [28] = assay: Induction of apoptosis in human Ramos cells assessed as late apoptotic cells at 5 uM measured after 15 mins by Annexin-V-APC staining-based flow cytometric analysis (reference value: 1.85 %); assay type: functional
Ramos [29] = assay: Cell cycle arrest in human Ramos cells assessed as accumulation at G2/M phase at 0.1 uM measured after 48 hrs by propidium iodide/RNase staining based flow cytometric analysis (reference value: 5.98 %); assay type: functional
Ramos [30] = assay: Induction of apoptosis in human Ramos cells assessed as early apoptotic cells at 0.1 uM measured after 15 mins by Annexin-V-APC staining-based flow cytometric analysis (reference value: 0.14 %); assay type: functional
Ramos [31] = assay: Antiproliferative activity against human Ramos cells at 40 uM measured after 72 hrs by CCK-8 assay relative to control; assay type: functional; details: Homo sapiens, Ramos, 72 h; in short: as §1
Raji [32] = assay: Induction of apoptosis in human Raji cells assessed as early apoptotic cells at 5 uM measured after 15 mins by Annexin-V-APC staining-based flow cytometric analysis (reference value: 0.021 %); assay type: functional

T1 sequence (Q06187 whole entry): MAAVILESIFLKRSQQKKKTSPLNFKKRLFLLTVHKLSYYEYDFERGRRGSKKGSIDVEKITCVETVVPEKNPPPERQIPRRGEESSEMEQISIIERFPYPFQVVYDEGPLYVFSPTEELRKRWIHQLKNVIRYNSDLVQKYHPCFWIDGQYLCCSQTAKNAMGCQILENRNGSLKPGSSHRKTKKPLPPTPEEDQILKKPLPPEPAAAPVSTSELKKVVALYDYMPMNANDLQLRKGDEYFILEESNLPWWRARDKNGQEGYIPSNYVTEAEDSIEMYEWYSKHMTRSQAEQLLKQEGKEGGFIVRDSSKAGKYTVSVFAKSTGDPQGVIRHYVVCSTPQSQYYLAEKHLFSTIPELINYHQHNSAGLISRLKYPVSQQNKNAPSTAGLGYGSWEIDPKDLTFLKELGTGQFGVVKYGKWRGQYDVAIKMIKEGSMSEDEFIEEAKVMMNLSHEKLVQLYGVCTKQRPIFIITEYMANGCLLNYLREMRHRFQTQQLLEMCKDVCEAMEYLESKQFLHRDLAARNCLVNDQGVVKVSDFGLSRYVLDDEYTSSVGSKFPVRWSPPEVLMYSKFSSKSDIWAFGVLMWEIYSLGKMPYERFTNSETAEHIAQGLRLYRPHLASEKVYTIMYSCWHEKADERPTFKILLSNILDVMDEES

For CN1CCN(c2ccc(Nc3nc(-c4cccc(NC(=O)c5ccc(F)c(Cl)c5)c4)sc3C(N)=O)cc2)CC1, the IC50 (Raji [1]) was 6.23 µM, the Activity (Ramos [2]) was 6.43% and the Activity (Raji [3]) was 32%. It also gave an Activity (Raji [4]) of 1.52%, an Activity (Ramos [5]) of 14.14% and an Activity (Ramos [6]) of 0.052%. The Activity (Raji [7]) was 2.91%, the Activity (Ramos [8]) was 6.17% and the inhibition [9] was “Dose-dependent effect”. It also gave an Activity (Ramos [10]) of 0.051%, an Activity (Raji [11]) of 0.53% and an Activity (Ramos [12]) of 0.28%. The Activity (Raji [13]) was 0%, the inhibition [14] was “Active” and the Activity (Raji [15]) was 82.55%. The Activity (Ramos [16]) was 2.23%, the Activity (Ramos [17]) was 33.13% and the inhibition at 40 µM (Raji [18]) was 94.4%. For the same molecule, the IC50 [19] was 0.09 µM, the Activity (Raji [20]) was 21.47% and the viability at 1 µM (Raji [21]) was 97.6%. For the same molecule, the Activity (Raji [22]) was 0.01%, the viability at 3 µM (Ramos [23]) was 87.3% and the Activity (Ramos [24]) was 51.54%. For the same molecule, the IC50 (Ramos [25]) was 4.83 µM, the Activity (Raji [26]) was 54% and the Activity (Ramos [27]) was 83.68%. The Activity (Ramos [28]) was 72.4%, the Activity (Ramos [29]) was 8.33% and the Activity (Ramos [30]) was 0.072%. For the same molecule, the inhibition at 40 µM (Ramos [31]) was 97.5% and the Activity (Raji [32]) was 0.091%.
